Assay results reported in ChEMBL document CHEMBL3217531, “Potential Drug Abuse Therapeutics Derived from the Hallucinogenic Natural Product Salvinorin A” (Medchemcomm, 2011).
The source made the active and inactive calls. The calls are words filed in the database; no cut-off is given here.

Key:
[1] = tested on: Rattus norvegicus; assay: Antiaddiction activity in rat assessed as reduction in cocaine-induced drug seeking activity at 1 mg/kg, ip treated for 5 to 10 mins prior to priming injection of cocaine measured for 2 hrs; type: functional, organism-based; set-up: dose 1 mg/kg
Summary of the method: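 Rats trained on FR5 cocaine self-administration (0.5 mg kg⁻¹/infusion, paired light cue, 2 h sessions). Extinction with sterile heparinized saline until active lever responses <20 per 2 h session. Next day, IP vehicle (75% DMSO) or test dose 5–10 min before IP cocaine prime (20 mg kg⁻¹). Active lever responding recorded for 2 h. N = 6 at 1 mg kg⁻¹; mean ±SEM.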

[2] = molecular target: Mu-type opioid receptor (Homo sapiens, UniProt P35372); assay: Displacement of [3H]DAMGO from human mu opioid receptor expressed in CHO cell membrane after 2 hrs by liquid scintillation counting analysis; type: cell membranes
Mu-type opioid receptor, sequence (P35372 whole entry): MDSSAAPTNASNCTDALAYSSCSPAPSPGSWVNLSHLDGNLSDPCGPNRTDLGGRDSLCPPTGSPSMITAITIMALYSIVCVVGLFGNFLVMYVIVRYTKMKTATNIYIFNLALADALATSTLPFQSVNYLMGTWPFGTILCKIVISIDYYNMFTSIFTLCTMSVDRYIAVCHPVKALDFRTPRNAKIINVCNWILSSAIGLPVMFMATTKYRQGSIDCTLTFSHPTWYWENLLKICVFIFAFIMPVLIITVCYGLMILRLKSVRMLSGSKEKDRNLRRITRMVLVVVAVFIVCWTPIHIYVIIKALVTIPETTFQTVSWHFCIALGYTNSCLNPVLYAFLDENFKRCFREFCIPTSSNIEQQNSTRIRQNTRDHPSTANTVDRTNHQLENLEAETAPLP

[3] = molecular target: T1, Kappa-type opioid receptor (Homo sapiens, UniProt P41145); assay: Displacement of [3H]U69593 from human kappa opioid receptor expressed in CHO cell membrane after 2 hrs by scintillation counting analysis; type: cell membranes
T1 sequence (P41145 whole entry): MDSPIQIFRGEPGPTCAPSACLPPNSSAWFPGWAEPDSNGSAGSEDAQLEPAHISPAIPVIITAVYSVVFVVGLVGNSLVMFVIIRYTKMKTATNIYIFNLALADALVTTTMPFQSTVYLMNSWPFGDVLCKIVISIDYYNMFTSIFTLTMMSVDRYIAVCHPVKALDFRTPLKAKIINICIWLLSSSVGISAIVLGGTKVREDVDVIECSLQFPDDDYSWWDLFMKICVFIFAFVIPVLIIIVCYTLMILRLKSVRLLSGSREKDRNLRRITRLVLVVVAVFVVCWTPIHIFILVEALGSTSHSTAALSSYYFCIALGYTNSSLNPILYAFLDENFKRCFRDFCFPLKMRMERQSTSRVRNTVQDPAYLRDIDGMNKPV

[4] = molecular target: Delta-type opioid receptor (Homo sapiens, UniProt P41143); assay: Displacement of [3H]DADLE from human delta opioid receptor expressed in CHO cell membrane after 2 hrs by liquid scintillation counting analysis; type: cell membranes
Delta-type opioid receptor, sequence (P41143 whole entry): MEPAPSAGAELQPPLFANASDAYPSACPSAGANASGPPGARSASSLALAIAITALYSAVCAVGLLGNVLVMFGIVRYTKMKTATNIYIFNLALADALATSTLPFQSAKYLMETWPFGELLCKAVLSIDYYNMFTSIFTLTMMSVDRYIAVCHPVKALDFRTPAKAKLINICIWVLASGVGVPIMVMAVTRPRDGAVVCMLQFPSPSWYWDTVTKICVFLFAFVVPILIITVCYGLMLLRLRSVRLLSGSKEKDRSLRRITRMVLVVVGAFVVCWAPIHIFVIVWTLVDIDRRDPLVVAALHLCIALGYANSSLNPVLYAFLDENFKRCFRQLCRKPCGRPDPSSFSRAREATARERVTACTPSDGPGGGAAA

[5] = molecular target: T1, Kappa-type opioid receptor; assay: Agonist activity at human kappa opioid receptor expressed in CHO cell membrane assessed as [35S]GTPgammaS binding after 3 hrs by liquid scintillation counting analysis relative to (-)-U50488H; type: functional, cell membranes
[6] = molecular target: T1, Kappa-type opioid receptor; assay: Agonist activity at human kappa opioid receptor expressed in CHO cell membrane assessed as [35S]GTPgammaS binding after 3 hrs by liquid scintillation counting analysis; type: functional, cell membranes
[7] = molecular target: T1, Kappa-type opioid receptor; assay: Agonist activity at human kappa opioid receptor expressed in CHO cell membrane by [35S]GTPgammaS binding assay; type: functional, cell membranes

SMILES	Activity [1]	Ki [2] [µM]	Ki [3] [µM]	Ki [4] [µM]	Emax [5] [%]	ED50 [6] [µM]	Ki ([3]; cho) [µM]	EC50 [7] [µM]
COC(=O)[C@@H]1C[C@H](O[C@@H]2CCCCO2)C(=O)[C@H]2[C@@]1(C)CC[C@H]1C(=O)O[C@H](c3ccoc3)C[C@]21C	Active	> 10	0.00621	> 10	109			
COC(=O)[C@@H]1C[C@H](OC=O)C(=O)[C@H]2[C@@]1(C)CC[C@H]1C(=O)O[C@H](c3ccoc3)C[C@]21C		> 10	0.041	> 10				
COCO[C@H]1C[C@@H](C(=O)OC)[C@]2(C)CC[C@H]3C(=O)O[C@H](C(=O)N4CCCCC4)C[C@]3(C)[C@H]2C1=O		> 3	0.059	> 3	113			
COC(=O)[C@@H]1C[C@H](O[C@H]2CCCO2)C(=O)[C@H]2[C@@]1(C)CC[C@H]1C(=O)O[C@H](c3ccoc3)C[C@]21C		> 10	0.081	> 10	103	0.69		
CCO[C@@H](CBr)O[C@H]1C[C@@H](C(=O)OC)[C@]2(C)CC[C@H]3C(=O)O[C@H](c4ccoc4)C[C@]3(C)[C@H]2C1=O		> 3	5.26	> 5				
COC(=O)[C@@H]1C[C@H](OC(C)=O)C(=O)[C@H]2[C@@]1(C)CC[C@H]1C(=O)O[C@H](C(=O)N3CCCCC3)C[C@]21C					85	5.11	0.14	
CCOC(=O)O[C@H]1C[C@@H](C(=O)OC)[C@]2(C)CC[C@H]3C(=O)O[C@H](c4ccoc4)C[C@]3(C)[C@H]2C1=O		> 10	0.171	> 10				
COC(=O)[C@@H]1C[C@H](O[C@H]2CCCCO2)C(=O)[C@H]2[C@@]1(C)CC[C@H]1C(=O)O[C@H](c3ccoc3)C[C@]21C		> 10	0.3	> 10				
CCOCO[C@H]1C[C@@H](C(=O)OC)[C@]2(C)CC[C@H]3C(=O)O[C@H](c4ccoc4)C[C@]3(C)[C@H]2C1=O [SALVINORIN B ETHOXYMETHYL ETHER]		0.041	0.00313	1.02	127			
CCO[C@H](C)O[C@H]1C[C@@H](C(=O)OC)[C@]2(C)CC[C@H]3C(=O)O[C@H](c4ccoc4)C[C@]3(C)[C@H]2C1=O		> 5.8		> 5				
COC(=O)[C@@H]1C[C@H](O[C@@H]2CCCO2)C(=O)[C@H]2[C@@]1(C)CC[C@H]1C(=O)O[C@H](c3ccoc3)C[C@]21C		> 10	0.075	> 10	112	1.22		
CCO[C@H](CBr)O[C@H]1C[C@@H](C(=O)OC)[C@]2(C)CC[C@H]3C(=O)O[C@H](c4ccoc4)C[C@]3(C)[C@H]2C1=O		3.52	7.44	> 5				
CCNC(=O)O[C@H]1C[C@@H](C(=O)OC)[C@]2(C)CC[C@H]3C(=O)O[C@H](c4ccoc4)C[C@]3(C)[C@H]2C1=O		1.54	> 10	> 10				> 1
CCO[C@@H](C)O[C@H]1C[C@@H](C(=O)OC)[C@]2(C)CC[C@H]3C(=O)O[C@H](c4ccoc4)C[C@]3(C)[C@H]2C1=O		0.777		> 5				
